Converted amounts (≈) assume the structure as drawn.
Experiments:
Staphylococcus aureus [1] = experiment: Antimicrobial activity against Staphylococcus aureus MTCC 96 […]; type: functional
Bacillus subtilis [2] = experiment: Antimicrobial activity against Bacillus subtilis MTCC 121 by agar well diffusion method
Escherichia coli [3] = experiment: Antimicrobial activity against Escherichia coli MTCC 1652 by […]; type: functional
Escherichia coli [4] = experiment: Antimicrobial activity against Escherichia coli MTCC 1652 by microdilution assay; type: functional; details: in the assay text read “macrodilution” for “microdilution”
Outline: (§1)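 MIC determined in µg/ml by the macrodilution method, only for compounds active in the primary diffusion screen. Results are means of three replicates.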

Aspergillus flavus = experiment: Antimicrobial activity against Aspergillus flavus assessed as inhibition of mycelial growth by poisoned food method; type: functional
Pseudomonas aeruginosa [5] = experiment: Antimicrobial activity against Pseudomonas aeruginosa MTCC 741 by microdilution assay; type: functional; details: in the assay text read “macrodilution” for “microdilution”; outline: as §1
Pseudomonas aeruginosa [6] = experiment: Antimicrobial activity against Pseudomonas aeruginosa MTCC 741 after 24 hrs by […]; type: functional
Outline: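 Agar well diffusion assay (8 mm wells). Inhibition zone diameter read in mm, with the well diameter included in the value. Results are means of three replicates.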

Bacillus subtilis [7] = experiment: Antimicrobial activity against Bacillus subtilis MTCC 121 […]; type: functional
Staphylococcus aureus [8] = experiment: Antimicrobial activity against Staphylococcus aureus MTCC 96 after by agar well diffusion method
Aspergillus niger = experiment: Antimicrobial activity against Aspergillus niger assessed as inhibition of mycelial growth by poisoned food method; type: functional

Structure (SMILES): c1ccc(-c2nnc(-c3cn(-c4ccccc4)nc3-c3ccccc3)o2)cc1
- MIC (Staphylococcus aureus [1]): 64 µg/mL (≈ 176 µM)
- inhibition zone (IZ) (Bacillus subtilis [2]): 18.6 mm
- inhibition zone (IZ) (Escherichia coli [3]): 14.3 mm
- MIC (Escherichia coli [4]): > 128 µg/mL
- inhibition (INH) (Aspergillus flavus): 61.1%
- MIC (Pseudomonas aeruginosa [5]): > 128 µg/mL
- inhibition zone (IZ) (Pseudomonas aeruginosa [6]): 13.6 mm
- MIC (Bacillus subtilis [7]): 128 µg/mL (≈ 351 µM)
- inhibition zone (IZ) (Staphylococcus aureus [8]): 20.3 mm
- inhibition (INH) (Aspergillus niger): 44.4%

Structure (SMILES): Clc1ccc(-c2nn(-c3ccccc3)cc2-c2nnc(-c3ccccc3)o2)cc1
- MIC (Staphylococcus aureus [1]): 32 µg/mL (≈ 80.2 µM)
- inhibition zone (IZ) (Bacillus subtilis [2]): 19.6 mm
- inhibition zone (IZ) (Escherichia coli [3]): 15.6 mm
- MIC (Escherichia coli [4]): > 128 µg/mL
- inhibition (INH) (Aspergillus flavus): 44.4%
- MIC (Pseudomonas aeruginosa [5]): > 128 µg/mL
- inhibition zone (IZ) (Pseudomonas aeruginosa [6]): 13.6 mm
- MIC (Bacillus subtilis [7]): 64 µg/mL (≈ 160 µM)
- inhibition zone (IZ) (Staphylococcus aureus [8]): 21.6 mm
- inhibition (INH) (Aspergillus niger): 55.5%

Structure (SMILES): Fc1ccc(-c2nn(-c3ccccc3)cc2-c2nnc(-c3ccccc3)o2)cc1
- MIC (Staphylococcus aureus [1]): 128 µg/mL (≈ 335 µM)
- inhibition zone (IZ) (Bacillus subtilis [2]): 20.6 mm
- inhibition zone (IZ) (Escherichia coli [3]): 14.3 mm
- MIC (Escherichia coli [4]): > 128 µg/mL
- inhibition (INH) (Aspergillus flavus): 50%
- MIC (Pseudomonas aeruginosa [5]): > 128 µg/mL
- inhibition zone (IZ) (Pseudomonas aeruginosa [6]): 14.3 mm
- MIC (Bacillus subtilis [7]): 32 µg/mL (≈ 83.7 µM)
- inhibition zone (IZ) (Staphylococcus aureus [8]): 18.6 mm
- inhibition (INH) (Aspergillus niger): 66.6%

Structure (SMILES): Brc1ccc(-c2nn(-c3ccccc3)cc2-c2nnc(-c3ccccc3)o2)cc1
- MIC (Staphylococcus aureus [1]): 64 µg/mL (≈ 144 µM)
- inhibition zone (IZ) (Bacillus subtilis [2]): 18.3 mm
- inhibition zone (IZ) (Escherichia coli [3]): 16.6 mm
- MIC (Escherichia coli [4]): 128 µg/mL (≈ 289 µM)
- inhibition (INH) (Aspergillus flavus): 55.5%
- MIC (Pseudomonas aeruginosa [5]): > 128 µg/mL
- inhibition zone (IZ) (Pseudomonas aeruginosa [6]): 14.6 mm
- MIC (Bacillus subtilis [7]): 128 µg/mL (≈ 289 µM)
- inhibition zone (IZ) (Staphylococcus aureus [8]): 20 mm
- inhibition (INH) (Aspergillus niger): 61.1%

Structure (SMILES): Cc1ccc(-c2nn(-c3ccccc3)cc2-c2nnc(-c3ccccc3)o2)cc1
- MIC (Staphylococcus aureus [1]): 128 µg/mL (≈ 338 µM)
- inhibition zone (IZ) (Bacillus subtilis [2]): 21.6 mm
- inhibition zone (IZ) (Escherichia coli [3]): 15.6 mm
- MIC (Escherichia coli [4]): > 128 µg/mL
- inhibition (INH) (Aspergillus flavus): 61.1%
- MIC (Pseudomonas aeruginosa [5]): > 128 µg/mL
- inhibition zone (IZ) (Pseudomonas aeruginosa [6]): 13.6 mm
- MIC (Bacillus subtilis [7]): 16 µg/mL (≈ 42.3 µM)
- inhibition zone (IZ) (Staphylococcus aureus [8]): 18.3 mm
- inhibition (INH) (Aspergillus niger): 66.6%

Structure (SMILES): COc1ccc(-c2nn(-c3ccccc3)cc2-c2nnc(-c3ccccc3)o2)cc1
- MIC (Staphylococcus aureus [1]): 16 µg/mL (≈ 40.6 µM)
- inhibition zone (IZ) (Bacillus subtilis [2]): 20.3 mm
- inhibition zone (IZ) (Escherichia coli [3]): 16.3 mm
- MIC (Escherichia coli [4]): 128 µg/mL (≈ 325 µM)
- inhibition (INH) (Aspergillus flavus): 66.6%
- MIC (Pseudomonas aeruginosa [5]): > 128 µg/mL
- inhibition zone (IZ) (Pseudomonas aeruginosa [6]): 14 mm
- MIC (Bacillus subtilis [7]): 32 µg/mL (≈ 81.1 µM)
- inhibition zone (IZ) (Staphylococcus aureus [8]): 22.6 mm
- inhibition (INH) (Aspergillus niger): 44.4%

Structure (SMILES): O=[N+]([O-])c1ccc(-c2nn(-c3ccccc3)cc2-c2nnc(-c3ccccc3)o2)cc1
- MIC (Staphylococcus aureus [1]): 8 µg/mL (≈ 19.5 µM)
- inhibition zone (IZ) (Bacillus subtilis [2]): 21.6 mm
- inhibition zone (IZ) (Escherichia coli [3]): 15.6 mm
- MIC (Escherichia coli [4]): > 128 µg/mL
- inhibition (INH) (Aspergillus flavus): 61.1%
- MIC (Pseudomonas aeruginosa [5]): > 128 µg/mL
- inhibition zone (IZ) (Pseudomonas aeruginosa [6]): 14.3 mm
- MIC (Bacillus subtilis [7]): 16 µg/mL (≈ 39.1 µM)
- inhibition zone (IZ) (Staphylococcus aureus [8]): 23.3 mm
- inhibition (INH) (Aspergillus niger): 50%

Structure (SMILES): O=[N+]([O-])c1ccc(-n2cc(-c3nnc(-c4ccccc4)o3)c(-c3ccccc3)n2)cc1
- MIC (Staphylococcus aureus [1]): 64 µg/mL (≈ 156 µM)
- inhibition zone (IZ) (Bacillus subtilis [2]): 24.3 mm
- inhibition zone (IZ) (Escherichia coli [3]): 18.6 mm
- MIC (Escherichia coli [4]): 128 µg/mL (≈ 313 µM)
- inhibition (INH) (Aspergillus flavus): 66.6%
- MIC (Pseudomonas aeruginosa [5]): > 128 µg/mL
- inhibition zone (IZ) (Pseudomonas aeruginosa [6]): 15.3 mm
- MIC (Bacillus subtilis [7]): 8 µg/mL (≈ 19.5 µM)
- inhibition zone (IZ) (Staphylococcus aureus [8]): 20.6 mm
- inhibition (INH) (Aspergillus niger): 66.6%

Structure (SMILES): COc1ccc(-c2nn(-c3ccc([N+](=O)[O-])cc3)cc2-c2nnc(-c3ccccc3)o2)cc1
- MIC (Staphylococcus aureus [1]): 8 µg/mL (≈ 18.2 µM)
- inhibition zone (IZ) (Bacillus subtilis [2]): 23.6 mm
- inhibition zone (IZ) (Escherichia coli [3]): 20.6 mm
- MIC (Escherichia coli [4]): 64 µg/mL (≈ 146 µM)
- inhibition (INH) (Aspergillus flavus): 50%
- MIC (Pseudomonas aeruginosa [5]): 64 µg/mL (≈ 146 µM)
- inhibition zone (IZ) (Pseudomonas aeruginosa [6]): 18.6 mm
- MIC (Bacillus subtilis [7]): 8 µg/mL (≈ 18.2 µM)
- inhibition zone (IZ) (Staphylococcus aureus [8]): 24.3 mm
- inhibition (INH) (Aspergillus niger): 55.5%

Structure (SMILES): O=[N+]([O-])c1ccc(-n2cc(-c3nnc(-c4ccccc4)o3)c(-c3ccc(F)cc3)n2)cc1
- MIC (Staphylococcus aureus [1]): 32 µg/mL (≈ 74.9 µM)
- inhibition zone (IZ) (Bacillus subtilis [2]): 24.3 mm
- inhibition zone (IZ) (Escherichia coli [3]): 20 mm
- MIC (Escherichia coli [4]): 64 µg/mL (≈ 150 µM)
- inhibition (INH) (Aspergillus flavus): 55.5%
- MIC (Pseudomonas aeruginosa [5]): 128 µg/mL (≈ 299 µM)
- inhibition zone (IZ) (Pseudomonas aeruginosa [6]): 16.6 mm
- MIC (Bacillus subtilis [7]): 8 µg/mL (≈ 18.7 µM)
- inhibition zone (IZ) (Staphylococcus aureus [8]): 21.3 mm
- inhibition (INH) (Aspergillus niger): 44.4%

Structure (SMILES): O=[N+]([O-])c1ccc(-c2nn(-c3ccc([N+](=O)[O-])cc3)cc2-c2nnc(-c3ccccc3)o2)cc1
- MIC (Staphylococcus aureus [1]): 16 µg/mL (≈ 35.2 µM)
- inhibition zone (IZ) (Bacillus subtilis [2]): 23.6 mm
- inhibition zone (IZ) (Escherichia coli [3]): 18.3 mm
- MIC (Escherichia coli [4]): 128 µg/mL (≈ 282 µM)
- inhibition (INH) (Aspergillus flavus): 44.4%
- MIC (Pseudomonas aeruginosa [5]): > 128 µg/mL
- inhibition zone (IZ) (Pseudomonas aeruginosa [6]): 14.6 mm
- MIC (Bacillus subtilis [7]): 8 µg/mL (≈ 17.6 µM)
- inhibition zone (IZ) (Staphylococcus aureus [8]): 22.6 mm
- inhibition (INH) (Aspergillus niger): 55.5%

Structure (SMILES): O=C(O)c1cn(C2CC2)c2cc(N3CCNCC3)c(F)cc2c1=O [CIPROFLOXACIN]
- MIC (Staphylococcus aureus [1]): 5 µg/mL (≈ 15.1 µM)
- inhibition zone (IZ) (Bacillus subtilis [2]): 24 mm
- MIC (Escherichia coli [4]): 5 µg/mL (≈ 15.1 µM)
- MIC (Pseudomonas aeruginosa [5]): 5 µg/mL (≈ 15.1 µM)
- inhibition zone (IZ) (Pseudomonas aeruginosa [6]): 22 mm
- MIC (Bacillus subtilis [7]): 5 µg/mL (≈ 15.1 µM)
- inhibition zone (IZ) (Staphylococcus aureus [8]): 26 mm

Structure (SMILES): OC(Cn1cncn1)(Cn1cncn1)c1ccc(F)cc1F [FLUCONAZOLE]
- inhibition (INH) (Aspergillus flavus): 77.7%
- inhibition (INH) (Aspergillus niger): 81.1%
